The term EC50 denotes the midpoint of the concentration-response curve. A word on the IC50: it is the point on the concentration scale where inhibition reaches its midpoint. For orientation: CC50 means the concentration giving 50% cytotoxicity.

Results on 13 compounds are retold here after ChEMBL document CHEMBL4017507 (J Med Chem, 2017).

Data set [1] concerns Human betaherpesvirus 5. Kind of data set: Antiviral activity against human cytomegalovirus AD-169 infected in human HEL cells assessed as inhibition of virus-induced cytopathic effect. The format is functional, cell-based. The conditions noted are these: Human betaherpesvirus 5, AD-169, HEL. In short, it runs like this: (§1)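 Confluent HEL fibroblast monolayers were inoculated in 96-well plates with 100 CCID50 of virus in the presence of serially varied compound concentrations. Cytopathicity was scored once untreated infected controls reached full CPE.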
A general note: Cytopathic effects are the visible damage that an infection or toxin causes in cultured cells.

For data set [2], the system named is Human immunodeficiency virus 1. In words: Antiviral activity against HIV1 X4LAI.04 infected in human MT4 cells assessed as decrease in viral replication by p24gag-based luminex assay. In kind it is functional, cell-based. The conditions noted are these: Human immunodeficiency virus 1, X4LAI.04, MT4. In a few lines:
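10^6 MT-4 cells were infected with HIV-1 X4LAI.04 (7 ng p24) for 2 h at 37 °C, then washed with PBS and resuspended. Compounds were added and cultures were kept 3 days at 37 °C. Supernatant p24 was measured by bead-based Luminex. Inhibition was calculated as (1 − p24 treated/p24 untreated) × 100, and EC50 was derived from it.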

Data set [3] deals with MT4. In words: Cytotoxicity against human MT4 cells assessed as reduction in cell viability by cell counting method. The format is cell-based. In a few lines:
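MT-4 cultures, untreated or treated, were assessed with an automated cell counter using propidium iodide staining to enumerate total and dead cells.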

Data set [4] deals with CCRF-CEM. Kind of data set: Cytostatic activity human CEM cells assessed as reduction in cell viability after 72 hrs by cell counting method. The conditions noted are these: ccrf-cem, 72 h. In kind it is cell-based. In short, it runs like this: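 (5–7.5) × 10^? CEM cells per well were grown with compound for 72 h at 37 °C under humidified CO2. Cells were counted in a Coulter counter.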

The test system of data set [5] is Human alphaherpesvirus 1. Kind of data set: Antiviral activity against Herpes simplex virus 1 KOS infected in human HEL cells assessed as inhibition of virus-induced cytopathic effect. In kind it is functional, cell-based. The conditions noted are these: Human alphaherpesvirus 1, KOS. In short, it runs like this: as §1
In data set [6] the test system is Human alphaherpesvirus 2. Kind of data set: Antiviral activity against Herpes simplex virus 2 G infected in human HEL cells assessed as inhibition of virus-induced cytopathic effect. In kind it is functional, cell-based. The conditions noted are these: Human alphaherpesvirus 2, strain G. In a few lines: as §1
Data set [7] deals with Human alphaherpesvirus 1. Kind of data set: Antiviral activity against ACV-resistant thymidine kinase deficient Herpes simplex virus 1 KOS infected in human HEL cells assessed as inhibition of virus-induced cytopathic effect. In kind it is functional, cell-based. The conditions noted are these: Human alphaherpesvirus 1, KOS. In a few lines:
as §1

Data set [8] in a line: Cytotoxicity against human HEL cells assessed as alteration to cell morphology by microscopic analysis. The format is cell-based. In a few lines: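 Minimal cytotoxic concentration is the compound concentration giving a microscopically visible alteration of HEL cell morphology, scored in the antiviral assay cultures.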
The test system of data set [9] is Human betaherpesvirus 5. Kind of data set: Antiviral activity against human cytomegalovirus Davis infected in human HEL cells assessed as inhibition of virus-induced cytopathic effect. In kind it is functional, cell-based. The conditions noted are these: Human betaherpesvirus 5, Davis. In a few lines: as §1
For data set [10], the system named is Human alphaherpesvirus 3. Kind of data set: Antiviral activity against Varicella-Zoster virus OKA infected in human HEL cells assessed as inhibition of virus-induced cytopathic effect. The format is functional, cell-based. The note with it: Human alphaherpesvirus 3, strain Oka vaccine. In a few lines:
(§2)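 Confluent HEL fibroblast cultures were inoculated with 20 PFU of VZV in the presence of varying compound concentrations. Plaque formation was recorded once untreated infected controls reached completion.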

The test system of data set [11] is Human alphaherpesvirus 3. Kind of data set: Antiviral activity against thymidine kinase deficient Varicella-Zoster virus 07-1 infected in human HEL cells assessed as inhibition of virus-induced cytopathic effect. The format is functional, cell-based. The note with it: Human alphaherpesvirus 3, 07-1, HEL. In a few lines:
as §2

Data set [12] has as its system HEL. Kind of data set: Cytotoxicity against human HEL cells assessed as cell growth inhibition by cell counting method. The format is cell-based.

For the compound `COc1nc(N)nc2c1ncn2CCC(COP(=O)(N[C@@H](C)C(=O)OCc1ccccc1)Oc1ccccc1)COP(=O)(N[C@@H](C)C(=O)OCc1ccccc1)Oc1ccccc1` (stereo partly drawn), the EC50 in [1] is above 50 µM; in [2] it was 12 µM; in data set [5], 100 µM; in [6], above 100 µM; in data set [7], 100 µM; in [9], 37 µM. The EC50 in data set [10] was found to be 22 µM; in data set [11], 20 µM. The IC50 in data set [3] amounted to 20 µM. The CC50 in [4] is 19 µM; in [12] it was 25 µM. In [8], the MCC lay within 50 to 100 µM.
Take `CC(C)(NP(=O)(OCC(CO)OCn1cnc2c(=O)[nH]c(N)nc21)Oc1cccc2ccccc12)C(=O)OCc1ccccc1` (stereo not drawn): the EC50 is 6.6 µM in [1]; 10 µM in [2]; 0.6 µM in [5]; 0.85 µM in [6]; 1.4 µM in data set [7]; 4.9 µM in [9]. The EC50 in data set [10] was 13 µM; in data set [11], above 50 µM. Besides, the IC50 in [3] was 26 µM. In addition, the cytotoxic concentration (CC50) in data set [4] and in data set [12] was above 100 µM in each case. Moreover, in data set [8], the MCC was in the range of 50 to 100 µM.
On to `Nc1nc2c(ncn2COCCO)c(=O)[nH]1` [ACYCLOVIR], for which the CC50 in [12] came out at 787 µM.
Turning to `CCC(C)(C)COC(=O)[C@H](C)NP(=O)(OCC(CO)CCn1cnc2c(OC)nc(N)nc21)Oc1cccc2ccccc12` (stereo partly drawn), the EC50 in [1] was 43 µM; in data set [2] it was 24 µM; in data set [5], 11 µM; in data set [6], 10 µM; in data set [7], at least 20 µM; in data set [9], above 50 µM. For the same compound, the EC50 was found to be 4.4 µM in data set [10] and 9.7 µM in data set [11]. In addition, the IC50 in data set [3] stood at 17 µM. Besides, the CC50 in data set [4] came out at 18 µM; in data set [12] it was 28 µM. In [8], the MCC was 50 to 100 µM.
For the compound `C[C@H](NP(=O)(OCC(CCn1cnc2c(=O)[nH]c(/N=C/N(C)C)nc21)COP(=O)(N[C@@H](C)C(=O)OCc1ccccc1)Oc1ccccc1)Oc1ccccc1)C(=O)OCc1ccccc1` (stereo partly drawn), the EC50 in data set [1] was above 50 µM; in data set [2] it was 9 µM; in [5], above 100 µM; in data set [6], above 100 µM; in data set [7], above 100 µM; in data set [9], above 50 µM. For the same compound, the EC50 was determined as 29.8 µM in [10] and 28.6 µM in data set [11]. For the same compound, in data set [3], the IC50 turned out to be 10 µM. Further, the CC50 was 21 µM in data set [4] and 47 µM in data set [12]. Besides, the MCC in data set [8] lay within 50 to 100 µM.
As to `CC(C)(NP(=O)(OCC(CO)OCn1cnc2c(=O)[nH]c(N)nc21)Oc1ccccc1)C(=O)OCc1ccccc1` (stereo not drawn), the EC50 in data set [1] is 38.6 µM; in data set [2], above 150 µM; in data set [5], 0.09 µM; in data set [6], 0.3 µM; in data set [7], 0.15 µM; in [9], 15.8 µM. The figures for the EC50 in data set [10] and in data set [11] were 7.3 µM and 3.3 µM, respectively. The IC50 in data set [3] was above 150 µM. The CC50 in data set [4] and in data set [12] was above 100 µM in each case. In addition, in [8], the MCC lay in the range of 50 to 100 µM.
`COc1nc(N)nc2c1ncn2CCC(CO)COP(=O)(N[C@@H](C)C(=O)OCc1ccccc1)Oc1cccc2ccccc12` (stereo partly drawn): the EC50 in data set [1] was above 50 µM; in data set [2], 23 µM; in data set [5], 38 µM; in data set [6], 20 µM; in data set [7], 20 µM; in data set [9], 50 µM. Also, the EC50 in [10] was found to be 17 µM; in data set [11], 23 µM. In addition, the IC50 in data set [3] was 12 µM. Further, the CC50 in data set [4] worked out at 27 µM; in data set [12], 49 µM. In [8], the MCC was 50 to 100 µM.
Consider `C[C@H](NP(=O)(OCC(CCn1cnc2c(=O)[nH]c(N)nc21)COP(=O)(N[C@@H](C)C(=O)OCc1ccccc1)Oc1cccc2ccccc12)Oc1cccc2ccccc12)C(=O)OCc1ccccc1` (stereo partly drawn), for which the EC50 in data set [1] was above 50 µM; in [5], above 100 µM; in [6], above 100 µM; in [7], above 100 µM; in data set [9] it was above 50 µM; in [10], 13.5 µM. The EC50 in data set [11] was above 50 µM. The CC50 in data set [4] was above 10 µM; in data set [12], above 100 µM. In addition, the MCC in [8] fell in the range of 50 to 100 µM.
In the case of `COC(=O)[C@H](C)NP(=O)(OCC(CO)CCn1cnc2c(OC)nc(N)nc21)Oc1cccc2ccccc12` (stereo partly drawn), the EC50 is 32 µM in data set [1]; 16 µM in data set [2]; above 100 µM in data set [5]; above 100 µM in [6]; above 100 µM in [7]; 14 µM in data set [9]. Also, the EC50 stood at 13 µM in data set [10] and 25 µM in data set [11]. In data set [3], the IC50 was 10 µM. The CC50 in data set [4] stood at 15 µM; in [12], 37 µM. Moreover, in data set [8], the MCC lay in the range of 50 to 100 µM.
As to `C[C@H](NP(=O)(OCC(COP(=O)(N[C@@H](C)C(=O)OCc1ccccc1)Oc1ccccc1)OCn1cnc2c(=O)[nH]c(N)nc21)Oc1ccccc1)C(=O)OCc1ccccc1` (stereo partly drawn), the EC50 was 44.7 µM in data set [1]; 30 µM in data set [2]; 3 µM in data set [5]; 2.5 µM in [6]; 14.5 µM in [7]; 23.3 µM in data set [10]. Moreover, the EC50 in data set [11] was determined as 21.3 µM. The IC50 in [3] is above 150 µM. Moreover, the results for the CC50 in [4] and in data set [12] were 159 µM and above 100 µM, respectively. In data set [8], the MCC is above 100 µM.
With `C[C@H](NP(=O)(OCC(COP(=O)(N[C@@H](C)C(=O)OCc1ccccc1)Oc1cccc2ccccc12)OCn1cnc2c(=O)[nH]c(N)nc21)Oc1cccc2ccccc12)C(=O)OCc1ccccc1` (stereo partly drawn), the EC50 turned out to be 27.4 µM in data set [1]; 1.3 µM in data set [5]; 2.5 µM in data set [6]; 2.5 µM in data set [7]; 11.2 µM in data set [9]; 6.2 µM in data set [10]. Moreover, the EC50 in [11] turned out to be 4.1 µM. Also, in [3], the 50% inhibitory concentration (IC50) was above 150 µM. In addition, the MCC in [8] was 50 to 100 µM. Also, in data set [12], the CC50 was above 100 µM.
On to `CC(C)(NP(=O)(OCC(CO)CCn1cnc2c(=O)[nH]c(N)nc21)Oc1cccc2ccccc12)C(=O)OCc1ccccc1` (stereo not drawn), for which the EC50 in [1] is above 50 µM; in data set [2], 95 µM; in data set [5], 75 µM; in [6], 52 µM; in data set [7], above 100 µM; in data set [9] it was above 50 µM. The EC50 is 20.9 µM in data set [10] and above 50 µM in data set [11]. Further, the IC50 in data set [3] was 100 µM. Further, in data set [8], the MCC is 50 to 100 µM. In data set [12], the CC50 was above 100 µM.
As for `C[C@H](NP(=O)(OCC(CO)OCn1cnc2c(=O)[nH]c(N)nc21)Oc1ccccc1)C(=O)OCc1ccccc1` (stereo partly drawn), the EC50 in data set [1] was found to be 7.9 µM; in data set [2], 17 µM; in data set [5], 0.6 µM; in data set [6] it was 3 µM; in data set [7], 3 µM; in data set [9], 5 µM. Besides, the EC50 turned out to be 7.3 µM in data set [10] and 3.2 µM in data set [11]. In addition, in data set [3], the IC50 came to 20 µM. For the same compound, the MCC in [8] is above 100 µM. Moreover, the CC50 in data set [12] is at least 81 µM.
